Key:
[1] = target: T1, Cholesteryl ester transfer protein (Homo sapiens, UniProt P11597); experiment: Inhibition of human plasma CETP assessed as [3H]cholesterol ester transfer after 18 hrs by scintillation proximity assay; type: cell-free
T1 sequence (P11597 whole entry): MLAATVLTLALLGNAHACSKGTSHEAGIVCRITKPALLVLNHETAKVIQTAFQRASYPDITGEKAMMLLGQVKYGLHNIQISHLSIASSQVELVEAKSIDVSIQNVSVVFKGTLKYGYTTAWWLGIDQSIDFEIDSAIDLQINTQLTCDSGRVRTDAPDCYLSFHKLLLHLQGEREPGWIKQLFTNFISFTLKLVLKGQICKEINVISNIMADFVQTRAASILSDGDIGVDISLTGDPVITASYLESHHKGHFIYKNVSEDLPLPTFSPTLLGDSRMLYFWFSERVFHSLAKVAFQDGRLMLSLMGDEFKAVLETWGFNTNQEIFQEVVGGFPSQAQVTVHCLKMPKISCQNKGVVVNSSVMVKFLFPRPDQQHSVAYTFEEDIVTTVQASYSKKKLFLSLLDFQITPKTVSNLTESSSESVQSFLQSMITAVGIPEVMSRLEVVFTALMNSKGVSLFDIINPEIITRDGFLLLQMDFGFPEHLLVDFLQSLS
Summary of the method: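 Scintillation proximity assay. HDL-³H-cholesteryl ester (~50,000 cpm) and biotin-LDL were incubated at 37 °C for 18 h with CETP (1 mg/ml stock) in […]/0.15 M NaCl/0.1% BSA/0.05% NaN₃ pH 7.4. Compound was dissolved in 10% DMSO/1% BSA. Streptavidin SPA beads were added with 1 h shaking, then scintillation counting. Buffer-only and CETP incubations served as controls.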

[2] = target: T1, Cholesteryl ester transfer protein; experiment: Inhibition of CETP assessed as cholesterol ester transfer after 4 hrs by microemulsion based fluorescence assay
Summary of the method: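 CETP-containing sample (1–3 µg CETP enriched from human plasma) incubated at 37 °C for 4 h with compound in DMSO and a liposome emulsion (1 vol donor, 1 vol buffer, 2 vol acceptor). Liposomes were made by dioxane injection into 50 mM Tris/HCl pH 7.3, 150 mM NaCl, 2 mM EDTA, then sonicated. Read-out was the fluorescence increase versus a DMSO control.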

[3] = target: T1, Cholesteryl ester transfer protein; experiment: Inhibition of human plasma CETP assessed as cholesterol ester transfer after 24 hrs by fluorescence assay; type: cell-free
Summary of the method: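 Donor liposomes (12% v/v) and compound in DMSO (2% v/v) added to human plasma (86% v/v) and incubated at 37 °C for 24 h. Transfer was taken as the fluorescence change at 510/520 nm, compared with a DMSO control.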

[4] = Half life in mouse plasma; type: ADME, organism-based
[5] = Half life in rat plasma; type: ADME, organism-based
[6] = Half life in dog plasma; type: ADME, organism-based, Canis lupus familiaris
[7] = Oral bioavailability in rat; type: ADME, organism-based; details: in vivo
[8] = Oral bioavailability in dog; type: ADME, organism-based, Canis lupus familiaris; details: in vivo

Structure (SMILES)	IC50 [2] [nM]	other results
CC1(C)Cc2nc(C3CCCC3)c([C@@H](F)c3ccc(C(F)(F)F)cc3)c(C3CCCCC3)c2[C@@H](O)C1	25	IC50 [1]: 7 nM; IC50 [3]: 50 nM; half-life [4]: 5 h; half-life [5]: 7.2 h; half-life [6]: 8.6 h; bioavailability [7]: 44%; bioavailability [8]: 74%
O[C@H]1CC2(CCC2)Cc2nc(C3CCCC3)c([C@@H](F)c3ccc(C(F)(F)F)cc3)c(C3CCCCC3)c21	22	IC50 [1]: 62 nM; IC50 [3]: 60 nM
CC(C)c1c(C(=O)c2ccc(C(F)(F)F)cc2)c(C2CCCC2)nc2c1[C@@H](O)CC1(CCC1)C2	300	–
CC(C)c1nc2c(c(-c3ccc(F)cc3)c1[C@@H](F)c1ccc(C(F)(F)F)cc1)[C@@H](O)CC1(CCC1)C2	24	–
CC(C)c1nc2c(c(C3CCCCC3)c1[C@@H](F)c1ccc(C(F)(F)F)cc1)[C@@H](O)CC1(CCC1)C2	17	IC50 [1]: 33 nM; IC50 [3]: 70 nM
CC1(C)Cc2nc(C3CCCC3)c(C(=O)c3ccc(C(F)(F)F)cc3)c(CC(F)(F)F)c2[C@@H](O)C1	3000	–
O=C(c1ccc(C(F)(F)F)cc1)c1c(C2CCCC2)nc2c(c1C1CCCCC1)[C@@H](O)CC1(CCC1)C2	55	–
O[C@@H](c1ccc(C(F)(F)F)cc1)c1c(C2CCCC2)nc2c(c1C1CCCCC1)[C@@H](O)CC1(CCC1)C2	100	–
CC(C)c1nc2c(c(C3CCCCC3)c1[C@@H](F)c1ccc(C(F)(F)F)cc1)[C@@H](O)CC(C)(C)C2	30	IC50 [1]: 23 nM; IC50 [3]: 75 nM
CCCCCc1c(C(=O)c2ccc(C(F)(F)F)cc2)c(C2CCCC2)nc2c1[C@@H](O)CC(C)(C)C2	2000	–
CC(C)c1nc2c(c(C3CCCCC3)c1C(=O)c1ccc(C(F)(F)F)cc1)[C@@H](O)CC(C)(C)C2	70	–
CC1(C)Cc2nc(C3CCCC3)c(C(=O)c3ccc(C(F)(F)F)cc3)c(C3CCCC3)c2[C@@H](O)C1	90	–
CCc1c(C(=O)c2ccc(C(F)(F)F)cc2)c(C2CCCC2)nc2c1[C@@H](O)CC(C)(C)C2	4500	–
CC1(C)Cc2nc(C3CCCC3)c(C(=O)c3ccc(C(F)(F)F)cc3)c(C3CCNCC3)c2[C@@H](O)C1	> 20000	–
CC(C)c1nc2c(c(C3CCCCC3)c1C(=O)c1ccc(C(F)(F)F)cc1)[C@@H](O)CC1(CCC1)C2	33	–
CCOC(=O)c1c(C(=O)c2ccc(C(F)(F)F)cc2)c(C2CCCC2)nc2c1[C@@H](O)CC(C)(C)C2	> 20000	–

Structure (SMILES)	IC50 [2] [nM]	other results
CC(C)c1nc2c(c(C3CCCCC3)c1[C@@H](O)c1ccc(C(F)(F)F)cc1)[C@@H](O)CC(C)(C)C2 (relative stereo)	80	–
CC1(C)Cc2nc(C3CCCC3)c([C@@H](F)c3ccc(C(F)(F)F)cc3)c(-c3ccc(F)cc3)c2[C@@H](O)C1	31	–
CC1(C)Cc2nc(C3CCCC3)c(C(=O)c3ccc(C(F)(F)F)cc3)c(C3CC3)c2[C@@H](O)C1	3000	–
CC(C)c1nc2c(c(C3CCCCC3)c1[C@@H](O)c1ccc(C(F)(F)F)cc1)[C@@H](O)CC1(CCC1)C2	70	–
O=C(c1ccc(C(F)(F)F)cc1)c1c(C2CCCC2)nc2c(c1C1CCCC1)[C@@H](O)CC1(CCC1)C2	70	–
CCC(C)c1c(C(=O)c2ccc(C(F)(F)F)cc2)c(C2CCCC2)nc2c1[C@@H](O)CC(C)(C)C2 (stereo not given in full)	2000	–
CC1(C)Cc2nc(C3CCCC3)c(C(=O)c3ccc(C(F)(F)F)cc3)c(C3CCN(C(=O)OCc4ccccc4)CC3)c2[C@@H](O)C1	500	–
CC1(C)Cc2nc(C3CCCC3)c([C@@H](O)c3ccc(C(F)(F)F)cc3)c(C3CCCCC3)c2[C@@H](O)C1 (relative stereo)	100	–
CC1(C)Cc2nc(C3CCCC3)c(C(=O)c3ccc(C(F)(F)F)cc3)c(C3CCCCC3)c2[C@@H](O)C1	60	–
CC(C)c1c(C(=O)c2ccc(C(F)(F)F)cc2)c(C2CCCC2)nc2c1[C@@H](O)CC(C)(C)C2	600	–
CCCc1c(C(=O)c2ccc(C(F)(F)F)cc2)c(C2CCCC2)nc2c1[C@@H](O)CC1(CCC1)C2	600	–
CC1(C)Cc2nc(C3CCCC3)c(C(=O)c3ccc(C(F)(F)F)cc3)c(N3CCCC3)c2[C@@H](O)C1	4000	–
CC1(C)Cc2nc(C3CCCC3)c(C(=O)c3ccc(C(F)(F)F)cc3)c(CN3CCCCC3)c2[C@@H](O)C1	15000	–
CC1(C)Cc2nc(C3CCCC3)c(Cc3ccc(C(F)(F)F)cc3)c(C3CCCCC3)c2[C@@H](O)C1	39	IC50 [3]: 300 nM
CC1(C)Cc2nc(C3CCCC3)c(C(=O)c3ccc(C(F)(F)F)cc3)c(CCl)c2[C@@H](O)C1	15000	–
